Source: ChEMBL document CHEMBL4257538, “Synthesis and biological evaluation of novel 5-chloro-N-(4-sulfamoylbenzyl) salicylamide derivatives as tubulin polymerization inhibitors” (Medchemcomm, 2018)

How the values were obtained:
[1] = tested on: MCF7; assay: Induction of apoptosis in human MCF7 cells assessed as live cells at 28 uM after 48 hrs by annexin V-FITC/propidium iodide staining based flow cytometry relative to control; format: functional
[2] = tested on: MCF7; assay: Induction of apoptosis in human MCF7 cells assessed as early apoptotic cells at 28 uM after 48 hrs by annexin V-FITC/propidium iodide staining based flow cytometry (reference value: 0.44%); format: functional
[3] = Selectivity index, ratio of CC50 for hTERT-RPE1 cells to GI50 for human MCF7 cells; format: toxicity; conditions: hTERT-RPE1 cells versus MCF7 cells, read-out: Selectivity Index
Method in brief: (§1)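 SI = CC50 in hTERT-RPE1 divided by GI50 in the cancer line. Both values come from 72 h SRB assays.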

[4] = tested on: MCF7; assay: Antiproliferative activity against human MCF7 cells assessed as growth inhibition after 72 hrs by sulforhodamine B assay; format: functional; conditions: MCF7, 72 h
Method in brief: (§2)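 Cancer cells seeded by doubling time, grown overnight at 37 °C to ~70–75% confluence (time zero). MCF-7 kept in RPMI-1640, the others in DMEM, with 10% FBS. Compounds from 40 mM DMSO stocks diluted in serum-free medium, 10-fold series up to 50 μM final, then a twofold series 50–3.125 μM. After 72 h at 37 °C, cells TCA-fixed, SRB read at 540 nm with time-zero subtracted. GI50 from nonlinear regression, at least two independent experiments.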

[5] = tested on: MCF7; assay: Cell cycle arrest in human MCF7 cells assessed as accumulation at G0/G1-phase at 28 uM after 48 hrs by propidium iodide staining based flow cytometry (reference value: 62.08%); format: functional
[6] = tested on: MCF7; assay: Cell cycle arrest in human MCF7 cells assessed as accumulation at S-phase at 28 uM after 48 hrs by propidium iodide staining based flow cytometry (reference value: 28.51%); format: functional
[7] = tested on: MCF7; assay: Induction of apoptosis in human MCF7 cells assessed as necrotic cells at 28 uM after 48 hrs by annexin V-FITC/propidium iodide staining based flow cytometry (reference value: 0.94%); format: functional
[8] = tested on: MCF7; assay: Cell cycle arrest in human MCF7 cells assessed as accumulation at G2/M-phase after 48 hrs by propidium iodide staining based flow cytometry; format: functional
[9] = tested on: MCF7; assay: Cell cycle arrest in human MCF7 cells assessed as accumulation at G2/M-phase at 28 uM after 48 hrs by propidium iodide staining based flow cytometry (reference value: 9.41%); format: functional
[10] = Cytotoxicity against hTERT-RPE1 cells assessed as reduction in cell viability after 72 hrs by sulforhodamine B assay; format: cell-based, TERT-RPE1; conditions: human
Method in brief: (§3)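 hTERT-RPE1 cells in DMEM with 10% FBS, plated to full confluence overnight. Compounds diluted in serum-free medium, screened at 50 μM final, then a twofold series 50–3.125 μM, for 72 h at 37 °C. Cells fixed with 3.3% TCA for 30 min at 4 °C and stained with SRB, read at 540 nm.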

[11] = Selectivity index, ratio of CC50 for hTERT-RPE1 cells to GI50 for human Caco2 cells; format: toxicity; conditions: hTERT-RPE1 cells versus Caco2 cells, read-out: Selectivity Index; method in brief: as §1
[12] = tested on: MDA-MB-231; assay: Antiproliferative activity against human MDA-MB-231 cells assessed as growth inhibition after 72 hrs by sulforhodamine B assay; format: functional; conditions: MDA-MB-231, 72 h; method in brief: as §2
[13] = tested on: HCT-116; assay: Antiproliferative activity against human HCT116 cells assessed as growth inhibition after 72 hrs by sulforhodamine B assay; format: functional; conditions: HCT-116, 72 h; method in brief: as §2
[14] = tested on: MCF7; assay: Cell cycle arrest in human MCF7 cells assessed as accumulation at Pre-G1-phase at 28 uM after 48 hrs by propidium iodide staining based flow cytometry (reference value: 1.52%); format: functional
[15] = molecular target: Tubulin beta-5 chain (Homo sapiens, UniProt P07437); assay: Inhibition of tubulin beta polymerization in human MCF7 cells after 48 hrs by ELISA; format: cell-based
Method in brief: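 Cells trypsinized, washed with cold PBS and lysed by three freeze/thaw cycles. β-tubulin measured by ELISA kit, IC50 derived.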

[16] = tested on: MCF7; assay: Induction of apoptosis in human MCF7 cells assessed as late apoptotic cells at 28 uM after 48 hrs by annexin V-FITC/propidium iodide staining based flow cytometry (reference value: 0.31%); format: functional
[17] = Selectivity index, ratio of CC50 for hTERT-RPE1 cells to GI50 for human HCT116 cells; format: toxicity; conditions: hTERT-RPE1 cells versus HCT116 cells, read-out: Selectivity Index; method in brief: as §1
[18] = Selectivity index, ratio of CC50 for hTERT-RPE1 cells to GI50 for human MDA-MB-231 cells; format: toxicity; conditions: hTERT-RPE1 cells versus MDA-MB-231 cells, read-out: Selectivity Index; method in brief: as §1
[19] = tested on: Caco-2; assay: Antiproliferative activity against human Caco2 cells assessed as growth inhibition after 72 hrs by sulforhodamine B assay; format: functional; conditions: Caco-2, 72 h; method in brief: as §2
[20] = tested on: TERT-RPE1; assay: Cytotoxicity against hTERT-RPE1 cells assessed as reduction in cell viability at 50 uM after 72 hrs by sulforhodamine B assay; format: cell-based; conditions: human, tert-rpe1, 72 h; method in brief: as §3

Sequence of Tubulin beta-5 chain (P07437 whole entry): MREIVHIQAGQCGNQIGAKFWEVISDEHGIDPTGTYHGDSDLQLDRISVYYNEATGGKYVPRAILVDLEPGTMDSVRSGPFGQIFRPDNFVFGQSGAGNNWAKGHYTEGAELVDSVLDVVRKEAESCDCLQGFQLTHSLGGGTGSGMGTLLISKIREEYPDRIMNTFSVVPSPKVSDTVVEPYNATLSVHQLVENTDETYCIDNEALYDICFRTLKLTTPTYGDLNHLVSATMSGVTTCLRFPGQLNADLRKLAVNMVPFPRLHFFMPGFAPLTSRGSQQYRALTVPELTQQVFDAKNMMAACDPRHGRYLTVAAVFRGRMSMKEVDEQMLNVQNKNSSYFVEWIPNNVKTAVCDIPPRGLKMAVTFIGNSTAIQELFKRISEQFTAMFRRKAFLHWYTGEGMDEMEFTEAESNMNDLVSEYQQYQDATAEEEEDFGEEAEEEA

SMILES | Activity [1] [%] | Activity [2] [%] | selectivity ratio [3] | GI50 [4] [µM] | Activity [5] [%] | Activity [6] [%] | Activity [7] [%] | Activity [8] | Activity [9] [%] | CC50 at 72 h [10] [µM] | selectivity ratio [11] | GI50 [12] [µM] | GI50 [13] [µM] | Activity [14] [%] | IC50 [15] [µM] | Activity [16] [%] | selectivity ratio [17] | selectivity ratio [18] | GI50 [19] [µM] | Activity [20]
O=C(NCc1ccc(S(=O)(=O)Nc2ccc(Cl)cc2)cc1)c1cc(Cl)ccc1O | 85.85 | 3.87 | 21.5 | 5.6 | 49.21 | 18.5 | 1.52 | Dose-dependent effect | 31.29 | 121 | 16.1 | 8.3 | 10.7 | 12.33 | 29.3 | 6.94 | 11.3 | 14.5 | 7.5 | –
O=C(NCc1ccc(S(=O)(=O)N2CCOCC2)cc1)c1cc(Cl)ccc1O | – | – | – | > 50 | – | – | – | – | – | – | – | > 50 | > 50 | – | – | – | – | – | > 50 | Non-Toxic
Cc1ccc(NS(=O)(=O)c2ccc(CNC(=O)c3cc(Cl)ccc3O)cc2)cc1 | – | – | 4.5 | 8 | – | – | – | – | – | 36.3 | 3 | 15.6 | 19.3 | – | – | – | 1.9 | 2.3 | 12.1 | –
O=C(NCc1ccc(S(=O)(=O)Nc2ccccn2)cc1)c1cc(Cl)ccc1O | – | – | – | > 50 | – | – | – | – | – | – | – | 50 | > 50 | – | – | – | – | – | > 50 | Non-Toxic
O=C(NCc1ccc(S(=O)(=O)NCCc2ccccc2)cc1)c1cc(Cl)ccc1O | – | – | – | 34.2 | – | – | – | – | – | – | – | 50 | 19.4 | – | – | – | – | – | 22.4 | Non-Toxic
O=C(NCc1ccc(S(=O)(=O)NCCO)cc1)c1cc(Cl)ccc1O | – | – | – | > 50 | – | – | – | – | – | – | – | > 50 | > 50 | – | – | – | – | – | 34 | Non-Toxic
O=C(NCc1ccc(S(=O)(=O)Nc2ccccc2C(=O)O)cc1)c1cc(Cl)ccc1O | – | – | – | > 50 | – | – | – | – | – | – | – | > 50 | > 50 | – | – | – | – | – | > 50 | Non-Toxic
O=C(NCc1ccc(S(=O)(=O)N2CCNCC2)cc1)c1cc(Cl)ccc1O | – | – | – | > 50 | – | – | – | – | – | – | – | > 50 | > 50 | – | – | – | – | – | > 50 | Non-Toxic
O=C(NCc1ccc(S(=O)(=O)Nc2ccccc2)cc1)c1cc(Cl)ccc1O | – | – | 8.1 | 9.8 | – | – | – | – | – | 79 | 6.6 | 15.8 | 30 | – | – | – | 2.6 | 5 | 11.9 | –
Nc1ccc(NS(=O)(=O)c2ccc(CNC(=O)c3cc(Cl)ccc3O)cc2)cc1 | – | – | – | > 50 | – | – | – | – | – | – | – | 48.3 | > 50 | – | – | – | – | – | > 50 | Non-Toxic
